Activity calls are given as the source filed them. No cut-off for these calls is given here. Bounds are passed on as bounds.

This note sets out measurements from ChEMBL document CHEMBL3407469, “Development of benzimidazole derivatives to inhibit HIV-1 replication through protecting APOBEC3G protein” (Eur J Med Chem, 2015).

Series [1] deals with Mus musculus. The series is described as follows: Toxicity in Balb/c mouse assessed as abnormality in kidney at 500 to 1000 mg/kg, ip. The conditions noted are these: in vivo. It is filed as organism-based. Details: dose 500-1000 mg/kg, route intraperitoneal. Put shortly: (§1)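 Male Balb/c mice aged 4–6 weeks were randomized into three groups (5 mice) and given a single intraperitoneal injection of 0, 500 or 1000 mg/kg. Body weight was followed for two weeks. On day 14, mice were sacrificed. Heart, liver, lung, spleen and kidney were fixed in 4% formaldehyde for H&E staining, and blood was analysed for AST, ALT, BUN and creatinine.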

The test system of series [2] is Mus musculus. The series is described as follows: Toxicity in Balb/c mouse assessed as effect on AST level at 500 to 1000 mg/kg, ip. Format: organism-based. On the set-up: dose 500-1000 mg/kg, route intraperitoneal. The conditions noted are these: in vivo. In short, it runs like this: as §1
In series [3] the test system is Mus musculus. The series is described as follows: Toxicity in Balb/c mouse assessed as abnormality in heart at 500 to 1000 mg/kg, ip. The conditions noted are these: in vivo. On the set-up: dose 500-1000 mg/kg, route intraperitoneal. It is filed as organism-based. Put shortly: as §1
Series [4] in a line: Inhibition of purified X4 tropic HIV-1 clone pNL4-3 His tagged Vif binding to recombinant human APOBEC3G expressed in Escherichia coli BL21 assessed as reduction in max resonance unit at 4 uM preincubated with APOBEC3G for 30 mins by surface plasmon resonance method relative to untreated A3G protein control. Put shortly:
(§2)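 His-tagged Vif and A3G were expressed from pET32a in E. coli BL21 with 1 mM IPTG and purified on Ni-agarose (500 mM imidazole elution). Vif-His was immobilized on a CM5 chip in 10 mM acetate, pH 4.0, then blocked with 1 M ethanolamine. A3G-His was pre-incubated at 25 °C for 30 min with compound or DMSO in 10 mM PBS with 5% DMSO before injection. SPR binding was read as max resonance units.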

In series [5] the test system is Human immunodeficiency virus 1. The series is described as follows: Antiviral activity against X4 tropic HIV-1 clone pNL4-3 infected in human PBMC cells assessed as reduction in p24 antigen at 0.00005 to 5 uM after 4 days by ELISA. Format: functional, organism-based. On the technique in general: An ELISA detects its analyte on a solid surface through an enzyme-linked reagent.

Series [6] relates to Mus musculus. The series is described as follows: Toxicity in Balb/c mouse assessed as abnormality in liver at 500 to 1000 mg/kg, ip. It is filed as organism-based. On the set-up: dose 500-1000 mg/kg, route intraperitoneal. The conditions noted are these: in vivo. Put shortly:
as §1

Series [7] has as its system 293T. The series is described as follows: Inhibition of full-length X4 tropic HIV-1 clone pNL4-3 Vif/human APOBEC3G complex transfected in human 293T cells assessed as increase in cellular APOBEC3G level measured after 48 hrs by fluorescence microscopy relative to control. It is filed as cell-based. In short, it runs like this: (§3)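 293T cells were co-transfected with Vif and A3G-GFP plasmids, then treated with DMSO or a dilution series of compound. After 48 h, A3G-GFP was measured as mean fluorescence intensity on a plate reader, by western blot, or by fluorescence microscopy, each compared with the DMSO control.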

Series [8] has as its system Mus musculus. The series is described as follows: Toxicity in Balb/c mouse assessed as abnormality in lung at 500 to 1000 mg/kg, ip. It is filed as organism-based. On the set-up: dose 500-1000 mg/kg, route intraperitoneal. The conditions noted are these: in vivo. In short, it runs like this:
as §1

The subject of series [9] is 293T. The series is described as follows: Inhibition of full-length X4 tropic HIV-1 clone pNL4-3 Vif/human APOBEC3G complex transfected in human 293T cells measured at 50 uM after 48 hrs by GFP-based fluorescence assay relative to control. It is filed as cell-based. In short, it runs like this: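 This was the primary screen in 293T cells co-transfected with HA-Vif and A3G-GFP plasmids (Lipofectamine 2000) and given a single compound concentration. DMSO-only wells and A3G-GFP-only transfected wells served as controls. GFP was read after 48 h. A3G-GFP MFI fold change was scored as −, none or <1; +, 1–2; ++, 2–3; +++, >3.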

Series [10] deals with 293T. The series is described as follows: Inhibition of full-length X4 tropic HIV-1 clone pNL4-3 Vif binding to ElonginB (unknown origin) transfected in human 293T cells measured at 50 uM after 48 hrs by co-immunoprecipitation assay. Format: cell-based. In short, it runs like this:
(§4)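 293T cells were transfected with HA-tagged Vif plus Flag-tagged EloC/EloB/Cul5 plasmids and treated with compound or DMSO. After 48 h, cells were lysed in IP lysis buffer. Lysates were incubated with anti-HA beads overnight at 4 °C and washed three times in lysis buffer before analysis of co-precipitated partners.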

In series [11] the test system is 293T. The series is described as follows: Inhibition of full-length X4 tropic HIV-1 clone pNL4-3 Vif/human APOBEC3G complex transfected in human 293T cells assessed as increase in cellular APOBEC3G level measured after 48 hrs by Western blot analysis relative to control. Format: cell-based. In short, it runs like this: as §3
A general note: Immunoblotting shows a protein as a band on a membrane.

The test system of series [12] is 293T. The series is described as follows: Inhibition of full-length X4 tropic HIV-1 clone pNL4-3 Vif binding to ElonginC (unknown origin) transfected in human 293T cells measured at 50 uM after 48 hrs by co-immunoprecipitation assay. Format: cell-based. Put shortly: as §4
Series [13] in a line: Cytotoxicity against human H9 cells by MTS assay. It is filed as cell-based.
Series [14] concerns Mus musculus. The series is described as follows: Toxicity in Balb/c mouse assessed as change in body weight at 500 to 1000 mg/kg, ip. Format: organism-based. Details: dose 500-1000 mg/kg, route intraperitoneal. The conditions noted are these: in vivo. In short, it runs like this: as §1
Series [15] deals with Mus musculus. The series is described as follows: Toxicity in Balb/c mouse assessed as effect on BUN level at 500 to 1000 mg/kg, ip. Format: organism-based. On the set-up: dose 500-1000 mg/kg, route intraperitoneal. The conditions noted are these: in vivo. In short, it runs like this:
as §1

Series [16] deals with Mus musculus. The series is described as follows: Toxicity in Balb/c mouse assessed as effect on ALT level at 500 to 1000 mg/kg, ip. It is filed as organism-based. Details: dose 500-1000 mg/kg, route intraperitoneal. The conditions noted are these: in vivo. Put shortly: as §1
For series [17], the system named is Mus musculus. The series is described as follows: Toxicity in Balb/c mouse assessed as effect on CRE level at 500 to 1000 mg/kg, ip. Format: organism-based. On the set-up: dose 500-1000 mg/kg, route intraperitoneal. The conditions noted are these: in vivo. Put shortly: as §1
Series [18] deals with Human immunodeficiency virus 1. The series is described as follows: Antiviral activity against X4 tropic HIV-1 clone pNL4-3 infected in H9 cells assessed as reduction in p24 antigen after 4 days by ELISA. Format: functional, organism-based. The conditions noted are these: Human immunodeficiency virus 1, pNL4-3, H9, 96 h.
For series [19], the system named is Mus musculus. The series is described as follows: Toxicity in Balb/c mouse assessed as abnormality in spleen at 500 to 1000 mg/kg, ip. It is filed as organism-based. Details: dose 500-1000 mg/kg, route intraperitoneal. The conditions noted are these: in vivo. Put shortly: as §1
Series [20] concerns 293T. The series is described as follows: Inhibition of full-length X4 tropic HIV-1 clone pNL4-3 Vif binding to Cullin5 (unknown origin) transfected in human 293T cells measured at 50 uM after 48 hrs by co-immunoprecipitation assay. It is filed as cell-based. In short, it runs like this:
as §4

Series [21] can be described thus: Inhibition of purified X4 tropic HIV-1 clone pNL4-3 His tagged Vif binding to recombinant human APOBEC3G expressed in Escherichia coli BL21 assessed as reduction in max resonance unit at 9 uM preincubated with APOBEC3G for 30 mins by surface plasmon resonance method relative to untreated A3G protein control. Put shortly: as §2
In general terms: SPR reads the build-up and loss of mass on a sensor chip optically.

As for `CCN(CC)c1ccc(/C=C(\C#N)c2nc3ccccc3[nH]2)cc1`, the Activity entry in series [1], in [2], in series [3], in series [6], in series [8] and in series [14] was “Non-toxic” each time. Besides, the Activity result in series [15], in series [16], in [17] and in series [19] was “Non-toxic” throughout. The inhibition (usually how much of the control response was suppressed) is 17% in [4], “Dose-dependent effect” in series [7] and “Dose-dependent effect” in series [11]. Further, the result in series [5] was Active. The compound further displayed a fold change (FC) in series [9] greater than 3. Further, the inhibition result in series [10], in [12] and in [20] was “inactive” in each case. In addition, the half-maximal cytotoxic concentration (CC50) (usually the concentration at which the toxic effect on the cells reaches its halfway point) in series [13] was greater than 50 µM. Besides, the half-maximal inhibitory concentration (IC50) (usually the concentration at which inhibition is half-maximal) in [18] came to 0.00345 µM.
With `CCN(CC)c1ccc(/C=C(\C#N)c2nc3ccncc3[nH]2)cc1`, the fold change (FC) in series [9] was found to be 2. For the same compound, the CC50 in [13] is greater than 50 µM. Further, the IC50 in series [18] amounted to 7.3 µM.
For `COc1cc(/C=C(\C#N)c2nc3ccccc3[nH]2)ccc1O`, the Activity result in [1], in [2], in [3], in series [6], in [8] and in series [14] was “Non-toxic” in each case. Besides, the Activity result in series [15], in series [16], in [17] and in series [19] was “Non-toxic” each time. Also, the inhibition in [21] was 17%; in [7], “Dose-dependent effect”; in series [11], “Dose-dependent effect”. Further, the outcome in series [5] was Active. Also, the fold change (FC) in series [9] was greater than 3. For the same compound, the inhibition result in series [10], in series [12] and in [20] was “inactive” in each case. This compound also showed a CC50 in series [13] greater than 50 µM. Moreover, the half-inhibitory concentration (IC50) in series [18] was 0.058 µM.
`CCN(CC)c1ccc(/C=C(\C#N)c2nc3cc(C(=O)OC)ccc3[nH]2)cc1` had a fold change (FC) in [9] of 2. This compound yielded a CC50 in series [13] greater than 50 µM. Besides, the IC50 in series [18] worked out at 1.68 µM.
Compound `CC(=O)Nc1ccc(/C=C(\C#N)c2nc3ccccc3[nH]2)cc1` showed a fold change (FC) in series [9] of less than 1. The same compound had a CC50 in series [13] greater than 50 µM. Further, the concentration for half-maximal inhibition (IC50) in series [18] was greater than 50 µM.
As for `CCN(CC)c1ccc(CC(C#N)c2nc3ccccc3[nH]2)cc1` (centres undefined), in series [9], the fold change (FC) was less than 1. Besides, the CC50 in series [13] is greater than 50 µM. Besides, the IC50 in series [18] was greater than 50 µM.
Regarding `CCN(CC)c1ccc(/C=C(\C#N)c2nc3cc(OC(F)(F)F)ccc3[nH]2)cc1`, the fold change (FC) in [9] was greater than 3. In series [13], this compound displayed a CC50 greater than 50 µM. For the same compound, the IC50 in series [18] was 1.35 µM.
For the compound `COc1cc(OC)c(OC)cc1/C=C(\C#N)c1nc2ccccc2[nH]1`, the fold change (FC) in series [9] was 1. The CC50 in series [13] is greater than 50 µM. Further, the IC50 in series [18] is greater than 50 µM.
In the case of `COc1cc(/C=C(\C#N)c2nc3ccccc3[nH]2)cc(OC)c1OC`, in series [9], the fold change (FC) amounted to 1. This compound also displayed a CC50 in series [13] greater than 50 µM. In addition, the IC50 in series [18] was greater than 50 µM.
Take `COc1ccc(/C=C(\C#N)c2nc3ccccc3[nH]2)cc1`: in series [9], the fold change (FC) came out at 2. For the same compound, the CC50 in series [13] was greater than 50 µM. Further, the IC50 in series [18] was 2.85 µM.
